Jurkat NFkB inh – inhibitors of induced NF-kB luciferase reporter, primary screen, TCR NF-kB activation inhibitor project, cell-based, luminescence, uHTS | Jurkat, PMA/ionomycin-induced NF-kB luciferase reporter | hit rate 0.53% among 330,000 | inhibition, % at 4 µM; in the data active = inhibition above about 50%
Mdm2 MdmX PPI – inhibitors of human Mdm2-MdmX association, primary screen, cell-based, luminescence, split luciferase, SaOS-2, uHTS. inhibition, % at 8 µM. SaOS-2 split-luciferase Mdm2/MdmX complementation. hit rate 3% among 330,000;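 active = inhibition of at least 50% at 8 µM in the primary screen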
Target sequence (O15151 whole entry, looked up): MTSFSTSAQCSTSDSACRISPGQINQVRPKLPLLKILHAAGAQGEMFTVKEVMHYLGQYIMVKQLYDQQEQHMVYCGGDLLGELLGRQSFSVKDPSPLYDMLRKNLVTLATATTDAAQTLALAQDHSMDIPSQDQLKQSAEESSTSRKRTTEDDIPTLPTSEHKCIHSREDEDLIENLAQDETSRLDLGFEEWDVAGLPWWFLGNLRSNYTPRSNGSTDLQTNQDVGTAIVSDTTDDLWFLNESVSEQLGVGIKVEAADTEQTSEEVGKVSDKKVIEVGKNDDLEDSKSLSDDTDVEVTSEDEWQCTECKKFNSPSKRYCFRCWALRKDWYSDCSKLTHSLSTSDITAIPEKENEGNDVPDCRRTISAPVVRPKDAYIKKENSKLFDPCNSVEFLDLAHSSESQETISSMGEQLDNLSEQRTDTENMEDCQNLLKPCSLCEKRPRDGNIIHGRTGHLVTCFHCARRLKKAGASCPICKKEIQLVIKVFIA
Target sequence (Q00987 whole entry, looked up): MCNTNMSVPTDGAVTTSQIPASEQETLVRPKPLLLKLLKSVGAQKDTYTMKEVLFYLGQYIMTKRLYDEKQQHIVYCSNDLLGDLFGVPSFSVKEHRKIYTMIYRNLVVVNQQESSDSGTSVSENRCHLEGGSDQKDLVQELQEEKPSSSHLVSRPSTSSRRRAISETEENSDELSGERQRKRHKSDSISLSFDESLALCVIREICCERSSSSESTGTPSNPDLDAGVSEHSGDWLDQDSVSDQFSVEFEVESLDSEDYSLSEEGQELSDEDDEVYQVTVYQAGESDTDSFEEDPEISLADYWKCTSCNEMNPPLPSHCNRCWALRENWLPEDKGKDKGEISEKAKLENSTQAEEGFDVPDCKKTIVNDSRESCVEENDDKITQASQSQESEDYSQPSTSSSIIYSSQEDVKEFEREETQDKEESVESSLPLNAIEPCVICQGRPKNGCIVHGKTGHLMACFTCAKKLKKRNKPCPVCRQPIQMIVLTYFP
VIM-2 inh – VIM-2 metallo-beta-lactamase inhibitors, primary screen, biochemical, epi-absorbance readout, Pseudomonas aeruginosa enzyme | purified VIM-2, nitrocefin hydrolysis, epi-absorbance fluorescence | hit rate 0.89% among 290,000 | inhibition, % at 5.6 µM;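 active = inhibition above the mean of all tested compounds plus 3 SD, cutoff set per screening run, cut at about 7.5% in these data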;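 also: red hydrolysis product quenches plate fluorescence so inhibitors raise well fluorescence; 0% = enzyme with DMSO and 100% = DMSO without enzyme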
IMP-1 inh – IMP-1 metallo-beta-lactamase inhibitors, primary screen, biochemical, epi-absorbance readout, Pseudomonas aeruginosa enzyme; metallo-beta-lactamase IMP-1 (Pseudomonas aeruginosa); purified IMP-1, nitrocefin hydrolysis, epi-absorbance fluorescence; inhibition, % at 5.6 µM; hit rate 0.45% among 290,000;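 active = inhibition above the mean plus 3 SD of all compounds in the same screening run, cut at about 4.5% in these data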;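 also: 0% = IMP-1 with DMSO and 100% = DMSO wells lacking enzyme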
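System – purified recombinant IMP-1 beta-lactamase · Input – IMP-1 dispensed at 0.2 nM · Timing – 15 min preincubation plus 25 min reaction at 25 °C · Signal – Epi-absorbance fluorescence, 480 nm excitation, 530 nm emission · Measure – percent IMP-1 inhibition derived from blank-referenced optical density · Controls – Enzyme-plus-DMSO low control, enzyme-free DMSO high control · Replication – singlicate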
aSyn 5UTR inh – MLPCN primary screen, SNCA 5' untranslated region; alpha-synuclein 5'UTR reporter, inhibitor activity; hit rate 0.82% among 300,000; inhibition, % (tested at 7.5 µM); in the data active = inhibition above about 60%;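 also: H4 neuroglioblastoma cells stably carrying SNCA 5'UTR luciferase fusion; 0% = DMSO wells and 100% = positive control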
697 NFkB inh – inhibitors of PMA/ionomycin-induced NF-kB reporter, 697 cells, primary screen, B-cell NF-kB inhibitor project, cell-based, luminescence, uHTS. 697 B-cell NF-kB luciferase reporter, 16 h. inhibition, % at 4 µM. hit rate 0.33% among 330,000; in the data active = inhibition above about 35%
Mdm2-MdmX conf – Mdm2-MdmX complex disruptors, retested hits, confirmation, luminescence, single concentration. shares compounds with Mdm2 MdmX PPI. Mdm2-MdmX binding, luminescent assay. inhibition, % at 8 µM. hit rate 55% among 10,000. AID 489028, 2010; in the data active = inhibition above about 40%
FLuc counter – full-length luciferase signal inhibition, confirmation, counter-screen for Mdm2/MdmX interaction inhibitor project, cell-based, single concentration, SaOS-2; shares compounds with Mdm2 MdmX PPI; SaOS-2 full-length luciferase counterscreen, luminescence; inhibition, % at 8 µM; hit rate 77% among 6,200;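 active = mean inhibition at 8 µM reaching about 37%, which flags the compound as non-specific, limit read from the data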;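 also: p53-null SaOS-2 cells with luciferase driven by a doxycycline-inducible promoter; compound on cells about two nights before reading with doxycycline added after day one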
* hit, by the source's call; / = not tested or not shown. The list is not random: actives were taken first. Their share in the collection is about 4.7%.

SMILES	Jurkat NFkB inh	Mdm2 MdmX PPI	VIM-2 inh	IMP-1 inh	aSyn 5UTR inh	697 NFkB inh	Mdm2-MdmX conf	FLuc counter
CC(C)(C)NC(=O)C(c1ccncc1)N(CC1CCCO1)C(=O)Cn1nnc(-c2ccc(F)cc2)n1 (configuration not stated)	10	22	0	-1	-5	0	/	/
O=C(COc1ccccc1Cl)Nc1ccc2c(c1)OCCO2	-97	-106	-2	-2	-151	8	/	/
Cc1cc(C)cc(NC(=O)CCn2c(=O)c3cccn3c3ccccc32)c1	43	56*	-1	-1	-3	-27	50*	52*
O=C(CN1CCOCC1)N/N=C/c1c(O)ccc2ccccc12	8	47	-2	-2	32	12	/	/
COc1ccc(-c2nnc(SCc3ccccc3F)o2)cc1OC	-30	-45	-3	-4	-66	-28	/	/
C=CCCC(=O)Nc1nc(C)c(-c2csc(Nc3ccc(Cl)cc3Cl)n2)s1	2	54*	-4	-2	29	-12	-17	/
O=C1CCCN1CCCNS(=O)(=O)c1ccc(F)c(F)c1	11	19	1	-2	3	13	/	/
Cc1cc(C)c(C(=O)CN2C(=O)NC3(CCC(C)CC3)C2=O)cc1C (configuration not stated)	-2	18	1	-2	8	0	/	/
CC(=O)N1c2ccc(S(=O)(=O)N3CCC(C(=O)Nc4ccc(F)cc4)CC3)cc2CC1C (configuration not stated)	11	13	0	0	-5	-19	/	/
CN1CCN(CP(=O)(N2CCOCC2)N2CCOCC2)CC1	14	8	-3	-3	-5	6	/	/
O=C(COC(=O)CNC(=O)c1ccc(Cl)cc1)Nc1ccc(Cl)cn1	-2	3	/	/	/	10	/	/
CCOC(=O)NC(=O)/C(C#N)=N\Nc1ccc(Cl)cc1	-6	-14	-3	-1	20	-11	/	/
COc1cc(/C=C2\CC/C(=C\c3cc(OC)c(OC)c(OC)c3)C2=O)cc(OC)c1OC	18	32	1	0	-55	26	/	/
O=C1c2ccccc2S(=O)(=O)c2cc(N3CCN(c4ccccc4)CC3)ccc21	-7	0	/	/	-19	-16	/	/
N#CCSc1nnc(COc2cccc3ccccc23)n1-c1ccccc1	20	25	0	-2	14	-44	/	/
Cc1cc(C(=O)CS(=O)(=O)c2ccc(Cl)cc2)cc(C)c1O	-14	8	0	-4	-1	-15	/	/
COc1ccc(C2=NN(C(=O)CSc3nc(=O)n4cccc(C)c4n3)C(c3ccc(C)cc3)C2)cc1 (configuration not stated)	5	8	/	/	-10	-9	/	/
CN(C)CCN(C(=O)/C=C/c1cccs1)c1nc2c(F)cc(F)cc2s1	9	69*	0	-1	96*	12	42*	29
CNC(=O)CN(c1cc(OCCOC)c(Cl)cc1Cl)S(=O)(=O)c1ccc(OC)cc1	5	57*	-1	-1	-47	-4	48*	79*
COc1cccc(-c2nn(C)c3sc(C(=O)NCc4ccccn4)cc23)c1	-4	55*	-1	-2	-9	28	41*	77*
Cc1nc(SCC(=O)Nc2ccc(S(=O)(=O)N3CCOCC3)cc2)c2c(C)c(C)sc2n1	15	82*	/	/	/	2	44*	29
Cc1cccc(N(Cc2ccccc2)C(=O)CCl)c1	/	/	-3	-3	-21	/	/	/
COc1ccc(NS(=O)(=O)c2cc(OC)ccc2NC(=O)c2cc(C)oc2C)cc1	37	51*	4	1	22	-34	61*	48*
O=C(NCc1ccccc1Cl)c1cccc2c1C(=O)c1ccc(-c3ccc(OC(F)(F)F)cc3)cc1S2(=O)=O	-12	68*	/	/	/	5	6	/
FC(F)(F)c1nnc(-c2ccccc2)nc1Sc1ccc(Cl)cc1	-12	86*	0	-3	-1	15	34	16
SMILES	Jurkat NFkB inh	Mdm2 MdmX PPI	VIM-2 inh	IMP-1 inh	aSyn 5UTR inh	697 NFkB inh	Mdm2-MdmX conf	FLuc counter
CCC(=O)NC(c1cccs1)c1cc(Cl)c2cccnc2c1O (configuration not stated)	12	86*	-3	-4	86*	-13	76*	21
COc1ccc2nc(NC(=O)/C=C/c3ccc4c(c3)OCO4)sc2c1	4	83*	0	-4	29	26	52*	35
CCN(CC)CCNc1ncnc2c1sc1nc(N3CCCC3)c3c(c12)CC(C)(C)OC3	0	59*	3	-1	4	-33	32	/
COc1ccc2c(c1)C(C)=CC(C)(C)N2S(=O)(=O)c1ccc(C)cc1	39	63*	0	-3	-63	10	67*	96*
COC(=O)C(=Cc1ccc(OCc2ccc([N+](=O)[O-])cc2)c(OC)c1)C(=O)OC	-93	92*	-1	-2	-259	29	8	/
OCCN1CCN(C(c2cccs2)c2ccc3cccnc3c2O)CC1 (configuration not stated)	/	/	1	-1	/	/	/	/
CCCC(=O)N=C1SC2CS(=O)(=O)CC2N1c1ccc(-c2nc3ccc(C)cc3s2)cc1 (configuration not stated)	-103	73*	-1	-2	-132	-125	-110	/
O=C(c1ccc(Br)cc1)C(CN1CCOCC1)c1ccccc1 (configuration not stated)	33	91*	1	-1	-152	-89	56*	25
O=C(CSc1n[nH]c(=O)n1C1CC1)N1N=C(c2ccc(Cl)cc2)CC1c1ccco1 (configuration not stated)	18	9	1	-2	18	9	/	/
CCCNC(=O)CN1C(=O)NC(c2ccccc2)(c2ccccc2)C1=O	-3	23	-1	0	-4	-3	/	/
CCOc1ccc(/C=C/c2c([N+](=O)[O-])c(=O)n(C)c(=O)n2C)cc1	7	34	1	-1	-40	0	/	/
Cc1cc(C)nc(NC(=NCCc2c[nH]c3ccccc23)NC(=O)C(C)(C)C)n1	3	52*	-2	-4	-11	-5	17	/
CN(C)C=Nc1ncc2c3ccccc3n(CCN(C)C)c2c1C#N	-6	60*	1	2	-20	-15	62*	22
CCc1cc(-c2[nH]ncc2-c2ccc(OC)cc2)c(O)cc1O	-12	37	-3	-2	-10	-15	/	/
CC/C(=N/Nc1cccc(Cl)c1)c1cnnc(SC)n1	-4	54*	-2	-1	-26	-24	39	71*
Fc1cccc(/C=N/Nc2nncc3ccccc23)c1	-141	-241	-4	-2	-13	-207	/	/

High-throughput results: PubChem BioAssay, several laboratories
